NF-kB expr up – activators of NF-kB expression in neurons, primary screen, cell-based, HTS; human neuronal cells, NF-kB reporter expression; hits give high values; fold change at 12.5 µM; actives 1.6% (n = 190,000); AID 1239, 2008; in the data active = fold change above about 3.3
FLuc stim CS – FLuc activators, initial screening, artefact control for FLuc-dependent activation tests, biochemical, ATPlite luminescence; Luciferin 4-monooxygenase (Photinus pyralis), P08659; ATPlite luciferase biochemical, 10 min; 0 = ATP-free wells, 1 = DMSO control; activation factor at 10 µM; 200,000 tested, under 10 active; AID 1027, 2008;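 active = luciferase activation factor, scaled between plate controls, of at least 2 with compound at 10 µM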
Target sequence (P08659 whole entry, looked up): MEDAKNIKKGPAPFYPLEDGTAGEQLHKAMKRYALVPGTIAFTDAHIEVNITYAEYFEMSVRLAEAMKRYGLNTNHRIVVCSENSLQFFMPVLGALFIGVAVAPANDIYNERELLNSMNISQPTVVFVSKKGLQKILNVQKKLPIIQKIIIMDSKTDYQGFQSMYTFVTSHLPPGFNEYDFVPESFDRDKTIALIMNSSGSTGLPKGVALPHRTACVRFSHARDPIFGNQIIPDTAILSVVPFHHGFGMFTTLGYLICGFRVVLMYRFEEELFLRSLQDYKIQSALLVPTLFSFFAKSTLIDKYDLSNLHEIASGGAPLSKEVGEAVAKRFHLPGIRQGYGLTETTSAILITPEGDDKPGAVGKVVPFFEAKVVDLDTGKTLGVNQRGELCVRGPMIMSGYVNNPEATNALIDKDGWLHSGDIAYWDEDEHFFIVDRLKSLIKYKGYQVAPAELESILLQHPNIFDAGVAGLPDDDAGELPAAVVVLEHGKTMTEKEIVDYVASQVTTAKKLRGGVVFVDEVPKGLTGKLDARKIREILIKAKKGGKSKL
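System: Luciferase/luciferin detection reagent, cell-free biochemical luciferase assay | Medium: PBS buffer for ATP | Dosing: Test compounds dosed from 2 mM stocks in 100% DMSO | Timing: 10 min at ambient temperature | Signal: Luminescence measurement of luciferase light output | Evaluation: Luciferase activation, seen as luminescence increase over controls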
FLuc inhib CS – firefly luciferase enzyme inhibitors, primary screen, artefact control for luciferase-based inhibitor screens, biochemical, luminescence, ATPLite; Luciferin 4-monooxygenase (Photinus pyralis), P08659; 10 min; inhibition, % at 10 µM; actives 1.5% (n = 200,000); AID 1006, 2008;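 active = inhibition above about 50% when tested at 10 µM, limit read from the data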
APP 5'UTR act – activators of APP 5'UTR luciferase reporter, primary screen, SH-SY5Y cells; SH-SY5Y APP 5'UTR luciferase reporter, luminescence; zero percent = DMSO vehicle wells; activation, % at 2 µM; actives 1% (n = 190,000); AID 1276, 2008;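 active = activation above a set limit, based on mean plus 3 SD of controls, cut at about 140% in these data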
STAT1 activator – STAT1 signaling activators, primary screen, cell-based, HTS, luciferase reporter; NIH 3T3 STAT1-luciferase reporter, IFN-gamma, luminescence; 100% = IFN-gamma alone, no compound; activation (% of control), % at 5.5 µM; actives 2.6% (n = 200,000); AID 932, 2007;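 active = activation above the screen-wide mean activation plus 3 SD, cut at about 130% in these data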;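 also: raw ratio to IFN-gamma control signal so 100% means no change and 0% no light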
The depositor's hits bear a star; . = no result shown. Hits are enriched below; roughly 4.1% of the tested compounds scored in any of these assays.

SMILES	NF-kB expr up	FLuc stim CS	FLuc inhib CS	APP 5'UTR act	STAT1 activator
O=C(Nc1ccc2nn(-c3ccccc3)nc2c1)c1cccs1	1.52	1	4.9	73.6	136.3*
CC(C(=O)Nc1ccncc1)(c1ccccc1)c1ccccc1	1.07	1.1	-10.9	7.9	99.0
Cc1nc(SCC(=O)N2CCc3ccccc32)n[nH]1	2.08	1	-2.5	-0.8	104.1
CCn1c(-c2ccc(F)cc2)cnc1SCC(=O)N1CCc2ccccc21	1.1	1	4.9	7.7	126.1
Cn1nnc(NC(=O)c2ccc(C(C)(C)C)cc2)n1	1.99	0.2	79.8*	78.4	103.2
N#C/C(=C/c1ccc(N2CCCCC2)o1)C(=O)Nc1ccc2ccccc2c1	1.09	0.7	29.1	18.0	112.9
Cc1ccc(O)c(C2=Nc3ccccc3C2(C)C)c1	1.12	0.9	10.4	26.7	146.6*
COC(=O)C1CCN(C2CC(=O)N(c3cc(C)cc(C)c3)C2=O)CC1 (stereo not drawn)	1.37	1	-3.3	5.4	91.7
Nc1c(C(=O)NCc2ccco2)nnn1CC(=O)Nc1ccc2c(c1)OCO2	3.95*	1	-2.5	-16.1	100.4
O=C(O)Cc1ccc(S(=O)(=O)Nc2ccccc2C(=O)O)cc1	1.14	1	-3.3	-12.9	88.7
C=CCC1S/C(=N/N=C/c2cccs2)NC1=O (stereo not drawn)	1.25	1	-3.0	-12.9	85.4
COc1cccc(/C(N)=N/OC(=O)Cc2ccccc2[N+](=O)[O-])c1	1.52	1	-0.9	13.2	130.3*
O=c1sc2ccccc2n1CCCOc1ccccc1	2.76	0.9	14.2	70.9	131.3*
Cn1ncc([N+](=O)[O-])c1C(=O)n1nnc2ccccc21	1.34	1.1	-8.0	0.3	100.6
C#CCOc1nc(OCC#C)nc(OCC#C)n1	1.15	1	-3.9	1.4	95.5
N/C(=N\OC(=O)c1cccc(Br)c1)c1ccccc1	5.29*	0.1	89.9*	-4.0	127.2
COc1ccc2nc(N3CCOCC3)cc(C)c2c1	5.02*	0.6	44.7	114.4	119.9
COC(=O)c1cc(C(=O)NCc2ccccc2)c(=O)[nH]c1C	1.19	1	-1.0	-17.9	110.8
COc1cccc(-c2nc(-c3ccc(NC(=O)c4cccnc4)cc3)no2)c1	1.03	1	-2.9	2.0	102.4
Cc1ccc(/C(N)=N/OC(=O)Cc2ccccc2)cc1	2.38	0.8	19.5	53.1	132.9*
C=CCNc1nc(-c2sc(NC(C)=O)nc2C)cs1	1.38	1	-2.0	9.8	123.4
CC(C)N=C1NN=C(c2cccs2)CS1	3.5*	0.7	31.3	103.3	134.2*
O=C(N/N=C/c1cc([N+](=O)[O-])ccc1O)c1ccc2c(c1)OCCO2	1.12	0.3	69.7*	1.9	103.5
CCc1ccc2nc(N3C(=O)C(O)=C(C(=O)c4ccco4)C3c3cccs3)sc2c1 (stereo not drawn)	2.59	0.9	13.3	158.4*	113.2
Cc1cccc(NC(=O)c2n[nH]c([N+](=O)[O-])c2Br)c1C	4.07*	0.6	37.4	132.4	123.1
SMILES	NF-kB expr up	FLuc stim CS	FLuc inhib CS	APP 5'UTR act	STAT1 activator
CC(CC(=O)Nc1nc2ccccc2[nH]1)c1ccccc1 (stereo not drawn)	2.48	0.8	24.7	122.8	145.0*
CC(C)NC(=S)N/N=C1\CCCCC1C1CCCCC1 (stereo not drawn)	1.52	1	-2.4	7.8	103.0
Cc1ccccc1-c1nnc2s/c(=C\c3ccc(N(C)C)cc3)c(=O)n12	.	1	-4.4	.	.
Cc1cc(N)n2ncc(-c3ccc(Cl)cc3)c2n1	2.12	1	-4.6	96.0	140.4*
Cc1ccc(O)c(-c2cc(-c3ccccc3F)[nH]n2)c1	4.35*	0.9	6.2	39.8	109.0
O=C(Nc1ccc2nc(-c3cccnc3)[nH]c2c1)C12CC3CC(CC(C3)C1)C2	0.51	0.7	29.0	-0.3	104.1
c1ccc(CSc2nnc(NC3=NCCCCC3)s2)cc1	2.94	1	4.5	71.9	139.6*
[O-][N+]1=c2ccc(Nc3ccccc3)cc2=NC12CCCCC2	1.01	1	0.2	-32.9	134.1*
COC(=O)c1sccc1NC(=O)Nc1ccc(Cl)c(Cl)c1	2.35	1	-0.9	16.5	143.9*
COc1ccc(/C=C2\C(=O)OCc3cc(OC)c(OC)cc32)cc1OC	1.22	0.8	22.2	-6.3	92.5
CCOC(=O)N1CCN(C(=O)CSc2nnc(-c3ccc(C(C)(C)C)cc3)o2)CC1	1.21	0.5	53.1*	6.9	87.1

Screening data as filed in PubChem.
